Converted amounts (≈) assume the structure as drawn.
Tests used:
[1] = Cytotoxicity against mouse RAW264.7 cells at 50 uM after 72 hrs by MTT assay; type: cell-based; settings: read-out: INH
[2] = target: T1, Pantothenate synthetase (Mycobacterium tuberculosis, UniProt P9WIL5); assay: Inhibition of Mycobacterium tuberculosis pantothenate synthetase expressed in Escherichia coli BL21 (DE3)
T1 sequence (P9WIL5 whole entry): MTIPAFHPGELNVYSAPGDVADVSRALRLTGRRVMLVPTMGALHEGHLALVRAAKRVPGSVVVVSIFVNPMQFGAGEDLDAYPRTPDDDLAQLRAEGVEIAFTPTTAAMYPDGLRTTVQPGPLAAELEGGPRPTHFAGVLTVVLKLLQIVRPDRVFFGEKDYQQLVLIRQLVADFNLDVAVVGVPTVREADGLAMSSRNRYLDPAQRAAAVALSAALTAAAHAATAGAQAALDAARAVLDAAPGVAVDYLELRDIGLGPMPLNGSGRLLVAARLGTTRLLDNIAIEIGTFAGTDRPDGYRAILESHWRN
Summary of the method: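 panC (Rv3602c) cloned into E. coli BL21(DE3). Coupled assay: reagent mix of NADH, pantoic acid, β-alanine, ATP, phosphoenolpyruvate, MgCl2, myokinase, pyruvate kinase, lactate dehydrogenase; reaction started with PS; A340 read every 12 s for 120 s.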

[3] = system: Mycobacterium tuberculosis; assay: Antimycobacterial activity against Mycobacterium tuberculosis H37Rv ATCC 27294 after 28 days by agar dilution method; type: functional; settings: H37Rv ATCC 27294, 672 h
Summary of the method: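 Agar dilution on Middlebrook 7H11 agar tubes with OADC, drug 50 to 0.78 µg/mL, in duplicate. Inoculum from fresh slants adjusted to 1 mg/mL wet weight in 0.05% Tween 80 saline, diluted 10^-2 (~10^7 cfu/mL); 5 µL spotted. Incubated 37 °C, MIC read after 28 days.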

[4] = target: T2, Pantothenate synthetase (Mycobacterium tuberculosis) (UniProt P9WIL5); assay: Binding affinity to Mycobacterium tuberculosis pantothenate synthetase expressed in Escherichia coli BL21 (DE3) assessed as increase in thermal stability
T2 sequence (whole entry): T1 sequence (P9WIL5 whole entry)
Summary of the method: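 Differential scanning fluorimetry: protein–ligand complexes heated from 25 °C to 95 °C in 0.1 °C steps with SYPRO Orange dye; melting temperature shift relative to native protein recorded.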

| SMILES | cytotoxicity at 72 h, 50 µM [1] | IC50 [2] | MIC [3] | Tm [4] |
| --- | --- | --- | --- | --- |
| NC(=O)c1c(NC(=O)c2ccc([N+](=O)[O-])s2)sc2c1CCN(C(=S)Nc1ccc(F)cc1)C2 | 26.8% | 10.2 µM | 12.3 µM (≈ 6.24 µg/mL) | – |
| NC(=O)c1c(NC(=O)c2ccc([N+](=O)[O-])s2)sc2c1CCN(C(=O)NCc1ccccc1)C2 | 26.1% | 18.2 µM | 25.7 µM (≈ 12.5 µg/mL) | – |
| NC(=O)c1c(NC(=O)c2ccc([N+](=O)[O-])o2)sc2c1CCN(C(=O)Nc1ccc(Cl)cc1)C2 | – | > 25 µM | 51 µM (≈ 25 µg/mL) | – |
| COc1ccc(S(=O)(=O)N2CCc3c(sc(NC(=O)c4ccc([N+](=O)[O-])o4)c3C(N)=O)C2)cc1 | 19.4% | 20.3 µM | 24.6 µM (≈ 12.5 µg/mL) | – |
| NC(=O)c1c(NC(=O)c2ccc([N+](=O)[O-])o2)sc2c1CCN(C(=S)NCc1ccccc1)C2 | 18.1% | 17 µM | 26.5 µM (≈ 12.9 µg/mL) | – |
| NC(=O)c1c(NC(=O)c2ccc([N+](=O)[O-])o2)sc2c1CCN(C(=O)Nc1ccc([N+](=O)[O-])cc1)C2 | 36.1% | 19.8 µM | 24.9 µM (≈ 12.5 µg/mL) | – |
| NC(=O)c1c(NC(=O)c2ccc([N+](=O)[O-])s2)sc2c1CCN(S(=O)(=O)c1ccc(Br)cc1)C2 | 26.8% | 14.2 µM | 21.9 µM (≈ 12.5 µg/mL) | – |
| NC(=O)c1c(NC(=O)c2ccc([N+](=O)[O-])s2)sc2c1CCN(S(=O)(=O)c1ccc([N+](=O)[O-])cc1)C2 | 29.2% | 5.87 µM | 9.28 µM (≈ 4.99 µg/mL) | 50.4 °C |
| COc1ccc(NC(=O)N2CCc3c(sc(NC(=O)c4ccc([N+](=O)[O-])s4)c3C(N)=O)C2)cc1 | 20.9% | 14.5 µM | 24.9 µM (≈ 12.5 µg/mL) | – |
| NC(=O)c1c(NC(=O)c2ccc([N+](=O)[O-])o2)sc2c1CCN(S(=O)(=O)c1ccc(F)cc1)C2 | 22.1% | 17.6 µM | 25.2 µM (≈ 12.5 µg/mL) | – |
| CC[C@@H](CO)NCCN[C@@H](CC)CO [ETHAMBUTOL] | – | > 25 µM | 7.64 µM (≈ 1.56 µg/mL) | – |
| NC(=O)c1c(NC(=O)c2ccc([N+](=O)[O-])o2)sc2c1CCN(C(=S)Nc1ccc([N+](=O)[O-])cc1)C2 | 28.2% | 18.7 µM | 24.2 µM (≈ 12.5 µg/mL) | – |
| NC(=O)c1c(NC(=O)c2ccc([N+](=O)[O-])o2)sc2c1CCN(C(=O)NCc1ccccc1)C2 | 24.3% | 14.1 µM | 26.6 µM (≈ 12.5 µg/mL) | – |
| NC(=O)c1c(NC(=O)c2ccc([N+](=O)[O-])o2)sc2c1CCN(S(=O)(=O)c1ccc([N+](=O)[O-])cc1)C2 | – | > 25 µM | 47.9 µM (≈ 25 µg/mL) | – |
| NC(=O)c1c(NC(=O)c2ccc([N+](=O)[O-])o2)sc2c1CCN(S(=O)(=O)c1ccc(Br)cc1)C2 | – | > 25 µM | 45 µM (≈ 25 µg/mL) | – |
| NC(=O)c1c(NC(=O)c2ccc([N+](=O)[O-])s2)sc2c1CCN(C(=O)Nc1ccc([N+](=O)[O-])cc1)C2 | 33.6% | 9.68 µM | 12.1 µM (≈ 6.24 µg/mL) | – |
| CC(=O)c1ccc(S(=O)(=O)N2CCc3c(sc(NC(=O)c4ccc([N+](=O)[O-])s4)c3C(N)=O)C2)cc1 | – | > 25 µM | 46.7 µM (≈ 25 µg/mL) | – |
| NC(=O)c1c(NC(=O)c2ccc([N+](=O)[O-])o2)sc2c1CCN(C(=S)Nc1ccc(F)cc1)C2 | 28.1% | 20.9 µM | 25.5 µM (≈ 12.5 µg/mL) | – |
| NC(=O)c1c(NC(=O)c2ccc([N+](=O)[O-])s2)sc2c1CCN(C(=S)Nc1ccc(Cl)cc1)C2 | 21.4% | 6.28 µM | 11.9 µM (≈ 6.24 µg/mL) | – |
| COc1ccc(NC(=O)N2CCc3c(sc(NC(=O)c4ccc([N+](=O)[O-])o4)c3C(N)=O)C2)cc1 | – | 15.1 µM | 53.2 µM (≈ 25.8 µg/mL) | – |
| NC(=O)c1c(NC(=O)c2ccc([N+](=O)[O-])s2)sc2c1CCN(S(=O)(=O)c1ccc(F)cc1)C2 | 30.2% | 11.7 µM | 12.2 µM (≈ 6.24 µg/mL) | – |
| NC(=O)c1c(NC(=O)c2ccc([N+](=O)[O-])s2)sc2c1CCN(C(=O)Nc1ccc(Cl)cc1)C2 | 24.4% | 10.2 µM | 12.3 µM (≈ 6.23 µg/mL) | – |
| NC(=O)c1c(NC(=O)c2ccc([N+](=O)[O-])o2)sc2c1CCN(C(=S)Nc1ccc(Cl)cc1)C2 | 24.7% | 19.2 µM | 24.7 µM (≈ 12.5 µg/mL) | – |
| NNC(=O)c1ccncc1 [ISONIAZID] | – | > 25 µM | 0.72 µM (≈ 0.0987 µg/mL) | – |
| CC(=O)c1ccc(S(=O)(=O)N2CCc3c(sc(NC(=O)c4ccc([N+](=O)[O-])o4)c3C(N)=O)C2)cc1 | – | > 25 µM | 48.2 µM (≈ 25 µg/mL) | – |
| NC(=O)c1c(NC(=O)c2ccc([N+](=O)[O-])s2)sc2c1CCN(C(=S)Nc1ccc([N+](=O)[O-])cc1)C2 | 28.6% | 9.11 µM | 11.7 µM (≈ 6.24 µg/mL) | – |
| CC(=O)N1CCc2c(sc(NC(=O)c3cccs3)c2C(N)=O)C1 | – | > 25 µM | 9.15 µM (≈ 3.2 µg/mL) | – |
| NC(=O)c1c(NC(=O)c2ccc([N+](=O)[O-])s2)sc2c1CCN(C(=S)NCc1ccccc1)C2 | 22.2% | 13.2 µM | 19.9 µM (≈ 9.99 µg/mL) | – |
| COc1ccc(S(=O)(=O)N2CCc3c(sc(NC(=O)c4ccc([N+](=O)[O-])s4)c3C(N)=O)C2)cc1 | 24.5% | 19 µM | 23.9 µM (≈ 12.5 µg/mL) | – |

From ChEMBL document CHEMBL3120119, “Development of novel tetrahydrothieno[2,3-c]pyridine-3-carboxamide based Mycobacterium tuberculosis pantothenate synthetase inhibitors: molecular hybridization from known antimycobacterial leads” (Bioorg Med Chem, 2014)
